PERK inh = inhibitors of human PERK kinase | 220,000 compounds, 0.17% hits | CHO PERK-DD fusion, SEAP luminescence translation reporter | inhibition, % at 5.6 µM;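 active = inhibition above the mean inhibition of all tested compounds plus 3 SD, set separately per screening campaign, cut at about 2.9% in these data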;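 also: PERK kinase domain activated by AP20187 dimerizer at 100 nM; 0% = DMSO with dimerizer and 100% = rapamycin at 8.4 µM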
eIF4E 4G PPI = inhibitors of eIF4E and eIF4G interaction in translation initiation | P63073+Q04637 | TR-FRET eIF4E-eIF4GI(517-606) binding, 2 h | inhibition, % at 21.7 µM | 220,000 compounds, 0.37% hits | AID 782;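 active = inhibition above about 30%, limit read from the data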;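 also: 0% = full FRET control wells and 100% = background wells lacking eIF4GI fragment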
14-3-3 Bad inh = disrupts binding of bovine 14-3-3 zeta to phospho-Bad peptide | P63103 | TR-FRET 14-3-3zeta/Dy647-pBad peptide displacement, 1 h | inhibition, % at 21.7 µM | 220,000 compounds, 0.71% hits;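 active = inhibition above about 70%, limit read from the data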;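 also: 0% = full 14-3-3 plus peptide FRET controls and 100% = background without 14-3-3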
Target sequence (P63103 whole entry, looked up): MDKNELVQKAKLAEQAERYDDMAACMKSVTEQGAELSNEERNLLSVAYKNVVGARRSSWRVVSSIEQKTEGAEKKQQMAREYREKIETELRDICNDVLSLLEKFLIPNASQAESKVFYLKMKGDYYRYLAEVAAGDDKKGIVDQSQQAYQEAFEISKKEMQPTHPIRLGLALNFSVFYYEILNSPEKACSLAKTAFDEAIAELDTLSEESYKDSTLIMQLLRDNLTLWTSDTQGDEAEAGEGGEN
Calb biofilm kill = mixture kills Candida albicans biofilm cells; C. albicans biofilm persisters + clotrimazole, fluorescence viability; primary screen in compound mixtures of four per well; inhibition, % at 7.6 µM; 120,000 compounds, 0.02% hits; AID 1242;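 active = inhibition above 30.3% in the primary screen of four-compound pools, then above 30% when the compound was retested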;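 also: compounds exposed to preformed 24 h biofilms for 48 h; 0% = untreated biofilm control and 100% = clotrimazole plus chlorhexidine kill blank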
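Assay system: C. albicans biofilms / Medium: RPMI/MOPS medium, pH 7.0 / Schedule: biofilm formation 24 h, compound exposure 48 h, 37 °C / Measured by: Alamar Blue fluorescence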
Hck Nef HTS = blocks Nef-activated human Hck kinase. Recombinant Hck-YEEI plus Nef, Z-Lyte FRET kinase assay. inhibition, % at 20 µM. 220,000 compounds, 0.68% hits. AID 463187;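 active = Hck-Nef kinase inhibition above about 50%, limit read from the data; inactive = inhibition below that limit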;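 also: 0% = DMSO with Hck plus Nef and 100% = Hck alone without Nef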
p97 inhibitor = human p97 ATPase inhibition | P55072 | recombinant p97 ATPase, Kinase-Glo ATP luminescence, 3 h | inhibition, % at 8 µM | 220,000 compounds, 0.42% hits | AID 1481; in the data active = inhibition above about 15%;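 also: 0% = DMSO vehicle and 100% = wells lacking enzyme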
Hck Nef conf = Hck-Nef kinase inhibition, confirmation. AID 463188. 1,300 compounds, 28% hits. calls only at 10 µM. shares compounds with Hck Nef HTS. Recombinant Hck-YEEI:Nef, Z-Lyte FRET kinase assay;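 active = average inhibition of at least 50%, with Z-scores no higher than 3 in both the phospho-tyrosine peptide and fluorescence counterscreens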
Numbers without * were called inactive; i = inactive; · = no result shown; + = active, no number; [ ] = another dose, or the depositor's remark. An excerpt weighted towards active compounds, which were near 2.2% of everything screened.

SMILES	PERK inh	eIF4E 4G PPI	14-3-3 Bad inh	Calb biofilm kill	Hck Nef HTS	p97 inhibitor	Hck Nef conf
O=c1[nH]c(O)c(/C=C2\C=Nc3ccccc32)[nH]1	0	6	-4	14	60*	10	i
COc1ccc(CCC(=O)O)c(O)c1	·	-16	0	14	33	·	·
Cc1cc(NC(=O)c2cc3cccc([N+](=O)[O-])c3[nH]2)ccc1F	-1	-7	-1	16	24	3	·
O=C(Cn1c2ccccc2c(=O)c2ccccc21)N/N=C/c1cc([N+](=O)[O-])ccc1N1CCCCCC1	1	·	·	·	81*	3	+
O=c1[nH][nH]c2c(N=Cc3ccccc3O)ccc(F)c12	1	30	70*	18	60*	40*	i
O=c1c(C(c2ccccc2)c2c(O)sc3ccccc3c2=O)c(O)sc2ccccc12	2	19	19	·	68*	2	+
O=C(O)c1cc(-c2ccc(/C=C3/SC(=S)N(Cc4ccccc4)C3=O)o2)ccc1Cl	0	62*	100*	9	141*	4	+
O=C(Nc1nccs1)c1cccc(N2C(=O)c3cccc4c([N+](=O)[O-])ccc(c34)C2=O)c1	0	-40	77*[fluorescence artefact?]	·	52*	-1	+
Cc1ccc(S(=O)(=O)N(C)C)cc1NC(=S)NCc1ccco1	2	-1	1	4	113*	3	+
CSC1=NSC2=NC(=O)/C(=C\c3coc4ccccc4c3=O)C(=N)N12	1	26	24	13	3	9	·
CN1/C(=C\C(=O)C[n+]2ccc3ccccc3c2)C(C)(C)c2ccccc21	0	-3	-9	9	18	5	·
Cc1cc2sc3ccccc3c(=O)c2c(C)c1O	1	3	-16	22	35	5	·
COc1ccc(CC(=O)Nc2ccc(N3CCOCC3)cc2)cc1OC	1	4	1	23	5	-5	·
CC(C)CC(=O)N(c1ccc(F)cc1)C1C=CS(=O)(=O)C1 (stereo not drawn)	0	-6	9	·	0	-3	·
CCOC(=O)c1c(CSCc2ccccc2)oc2ccc(O)c(CN(C)C)c12	-2	-3	0	19	15	1	·
CC(=O)C1C(c2ccc3ncccc3c2)NC(=O)NC1(O)C(F)(F)F (stereo not drawn)	2	3	11	·	52*	8	i
O=[N+]([O-])c1ccc2c(c1)N([O-])C1(CCCCC1)[N+]2=O	-1	5	0	12	-18	6	·
Cc1cc2nc(-c3ccc(SCC(=O)Nc4ccc(S(=O)(=O)NC5CC5)cc4)nc3)[nH]c2cc1C	0	6	62	11	87*	1	+
O=C(Nc1ccc(F)c([N+](=O)[O-])c1)c1ccc2c(c1)C(=O)OC2=O	1	-1	13	11	28	9	·
CCN(CC)S(=O)(=O)c1ccc2c(c1)nc(CCC(=O)Nc1ccccc1Cc1ccccc1)n2CC	0	-3	3	·	2	3	·
CC1=NNC(=O)/C1=C\c1cn(-c2ccccc2)nc1-c1ccccc1	0	2	-2	12	181*	2	+
Cc1ccc(/C=C2/SC(=S)N(c3ccc(S(=O)(=O)Nc4nccs4)cc3)C2=O)cc1	1	-4	-3	26	59*	0	i
O=C(OCc1cc(=O)n2c(n1)sc1ccccc12)c1ccc(O)cc1	-1	10	41	8	1	-5	·
Cc1ccc(-c2cc(C(F)F)n3ncc(C(=O)NCc4ccco4)c3n2)cc1	0	4	33	·	58*	2	i
O=C1OCc2cccc([N+](=O)[O-])c21	1	3	3	17	0	2	·
O=C(CCCCCNC(=O)c1ccccc1Br)N=Nc1c(O)[nH]c2ccccc12	0	-9	-3	14	6	-2	·
O=C(O)CN1CCc2ccccc2C1	2	-1	0	9	18	6	·
